Only some compounds are listed: those with a hit (about 1.9% of all), similar ones and a draw of the others.
Runt-SMMHC FRET: inhibitors of human RUNX1 Runt domain binding to CBFb-SMMHC | Q01196+Q13951 | Cerulean-Runt/Venus-CBFb-SMMHC FRET ratio 530/480, 1 h | inhibition, % at 20 µM | actives 0.74% (n = 220,000);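 active means mean inhibition across duplicate retests at 20 µM reaching about 50%, limit read from the data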;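 further: 0% = DMSO wells and 100% = wells with excess untagged CBFb-SMMHC; inhibitors lower the FRET ratio by blocking Runt binding to CBFb-SMMHC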
Target sequence (Q01196 whole entry, looked up, the tested form may be a part): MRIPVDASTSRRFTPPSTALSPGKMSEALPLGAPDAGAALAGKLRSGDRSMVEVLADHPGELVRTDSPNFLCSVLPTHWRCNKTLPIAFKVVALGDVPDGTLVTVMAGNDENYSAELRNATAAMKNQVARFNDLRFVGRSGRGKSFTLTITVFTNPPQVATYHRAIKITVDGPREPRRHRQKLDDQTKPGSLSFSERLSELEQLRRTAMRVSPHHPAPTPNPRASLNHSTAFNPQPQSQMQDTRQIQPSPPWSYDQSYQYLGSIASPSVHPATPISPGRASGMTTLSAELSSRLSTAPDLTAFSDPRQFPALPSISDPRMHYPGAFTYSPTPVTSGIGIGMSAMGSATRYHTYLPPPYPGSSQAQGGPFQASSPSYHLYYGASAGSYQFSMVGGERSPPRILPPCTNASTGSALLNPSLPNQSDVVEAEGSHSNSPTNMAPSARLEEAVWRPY
Target sequence (Q13951 whole entry, looked up, the tested form may be a part): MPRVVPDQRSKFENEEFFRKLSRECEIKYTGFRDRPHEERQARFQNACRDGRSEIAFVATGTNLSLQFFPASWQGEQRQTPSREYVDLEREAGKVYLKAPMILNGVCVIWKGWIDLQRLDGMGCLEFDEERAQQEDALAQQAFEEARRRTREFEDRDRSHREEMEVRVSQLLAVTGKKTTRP
LANA-H2B inh: blocks KSHV LANA binding to histone H2A/H2B. Q9QR71. cell-free LANA-H2A/H2B peptide, fluorescence polarization. inhibition, % (test concentration not listed). actives 0.6% (n = 320,000); in the data active means inhibition mostly above about 10%, no sharp cut-off; inactive means mostly below about 6.7%
CaV13 FRET inh: Disruptors of the CACNA1D IQ motif to Ca2+-dependent inactivation inhibitor domain association, primary screening, Förster resonance energy transfer in intact living … | inhibition, % at 12.3 µM | actives 0.098% (n = 340,000) | AID 743397 | HEK cells, CFP/YFP FRET ICDI-IQ, plate reader, 10 min; percent FRET-ratio fall versus neutral wells;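 active means mean replicate inhibition of at least 30% and at least 1% of replicates passing that level; inconclusive means only one of the two criteria is met; inactive means neither criterion is met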;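 further: 0% = median of the neutral control wells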
RanGTP-Imp inh: disruptors of Ran-importin-beta complex formation – biochemical, FRET, CFP-Ran, YFP-importin-beta, homogeneous, primary screen; cell-free CFP-Ran/YFP-importin-beta FRET ratio; inhibition, % (no concentration beside the values); actives 1.1% (n = 300,000); AID 2216;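 active means more than half of the replicate wells show a fall in the fluorescence ratio signal beyond about 16%, limit read from the data, passing the limit was not always enough; inconclusive means exactly half of the replicate wells pass the set limit; inactive means fewer than half of replicates pass the limit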;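 further: 0% = DMSO wells and 100% = Ran loaded with GDP instead of GTP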
HDAC3 inhib: human HDAC3 inhibition | actives 0.15% (n = 320,000) | recombinant HDAC3, fluorogenic peptide/trypsin coupled, fluorescence | O15379 | inhibition, % at 8.3 µM | AID 2718; in the data active means inhibition above about 26%, passing the limit was not always enough; inconclusive means no clear call, values can overlap the other calls
Runt-CBFb FRET: inhibitors of human RUNX1 Runt domain binding to CBFb | Cerulean-Runt/Venus-CBFb FRET ratio 530/480, 1 h | inhibition, % at 20 µM | actives 0.46% (n = 220,000);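 active means inhibition over about 50% at 20 µM in the single-dose screen, limit read from the data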;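 further: 0% = DMSO wells and 100% = excess unlabeled CBFb competitor control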
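test system = Cerulean-tagged RUNX1 Runt domain (FRET donor) fusion protein | reagent = Venus-CBFb binding partner, 100 nM | incubation = protein complex preformed 1 h, compound exposure 1 h, room temperature, dark | detection = FRET fluorescence | read-out basis = loss of energy transfer signal | controls = 5 µM unlabeled CBFb as full-inhibition high control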
The depositor's hits bear a star; i = inactive; ? = inconclusive; nt = no result shown; + = active, no number.

SMILES	Runt-SMMHC FRET	LANA-H2B inh	CaV13 FRET inh	RanGTP-Imp inh	HDAC3 inhib	Runt-CBFb FRET
CC(C)CCC(=O)N1CCC(N2CCC(C(=O)NCc3ccccn3)CC2)CC1	nt	3.6	-3.9	3.1	0.4	nt
CCOc1ccc2nc(NCCNC(=S)NCCCN(C)C)c(C#N)cc2c1	92.3*	-0.6	+	93.3*	-5.8	18.6
O=C(CSc1nc2ccccc2c(=O)n1Cc1ccco1)NCc1ccccc1	nt	-3.5	-4.6	0.5	0.3	nt
C=CCC[C@@H](Cc1ccc(F)cc1)C(=O)OCCNC(=O)[C@@H](CC=C)CC(=O)N[C@H](CO)Cc1ccccc1	nt	1.8	-8.9	nt	7.1	nt
Cc1ccn2c(=O)nc(SCc3cccc(C(F)(F)F)c3)nc2c1	0.5	-2.6	4.1	-2.2	2.5	-9.8
COc1ccc(C(=O)NNC2=CC(=O)CC(C)(C)C2)cc1	1.6	-4.5	-5.0	33.2*	6.8	3.2
COc1cc(/C=C(/C#N)c2nc3ccccc3[nH]2)ccc1OCc1ccc(C(=O)O)o1	62.6*	-1.5	-7.7	5.9	4.5	49.8
O=C(Nc1nccs1)c1cc2c(s1)-c1ccccc1OC2	32.5	-0.8	-5.6	4.3	-3.4	-21.9
CCSc1n[nH]c2nc3c(c(=O)n12)C1(CCCC1)Cc1ccccc1-3	62.0*	2.7	-5.1	12.0	-23.2	22.0
COc1ccc(-n2c(SC(C)C(=O)N3CCOCC3)nc3ccccc3c2=O)cc1 (stereo not given)	nt	4.2	-3.8	-1.6	-2.2	nt
CC(C)COc1nc2ccccc2c(=O)n1OCC(=O)O	-0.5	1.1	nt	-3.1	7.2	-1.5
COc1ccc2cc(C(=O)NCc3ccco3)c(=O)oc2c1	76.8*	-6.9	nt	?	-4.7	35.1
Cc1ccc(N=c2oc3cc(O)ccc3cc2C(N)=O)cc1	46.5	1.8	7.9	180.8*	-12.8	9.9
O=C(COC(=O)Cc1ccccc1F)NCc1ccccc1Cl	nt	nt	-6.9	nt	nt	nt
Cc1cccn2c(=O)c3cc(S(=O)(=O)c4ccc(F)cc4)c(=N)n(Cc4ccco4)c3nc12	81.2*	2.4	27.8	84.4*	-23.2	9.8
Cc1ccc(NC(=O)C(OC(=O)c2ccc(NC(N)=O)cc2)c2ccccc2)cc1Cl (stereo not given)	-14.6	1.1	-2.9	7.6	12.8	-4.2
O=C(NCc1ccco1)c1cnn2c(C(F)(F)F)cc(-c3cccs3)nc12	52.1*	-2.8	-3.2	?	-0.1	36.0
COc1ccc(C2=C/C(=C/c3cccnc3)C(=O)O2)cc1OC	-59.5	0.5	-5.6	-15.1	0.4	-16.3
CC(=O)Oc1ccc2c(C)cc(=O)oc2c1	19.1	2.0	-2.1	0.1	-21.4	8.8
Cc1ccccc1NC(=S)N(C)CCc1ccccn1	4.3	-5.0	-5.8	-2.7	2.2	0.0
O=C(NCC#CCOCc1ccccc1)c1ccccc1	1.3	0.5	37.3*	-2.1	-2.3	0.5
O=C(NN=C1CCN(Cc2ccccc2)CC1)c1ccccc1	0.1	1.9	-2.7	4.8	0.7	-0.8
CCOc1ccc(C2=C/C(=C/c3cccnc3)C(=O)O2)cc1	77.6	4.3	-8.5	28.9*	2.5	11.7
CCOC(=O)c1sc2c(c1C)C(c1cccs1)C1=C(CCCC1=O)N2 (stereo not given)	111.4*	-2.5	-2.3	?	-4.8	99.3*
O=C(Nc1cccc(-n2cnnn2)c1)C1CCCN(Cc2cccc(C(F)(F)F)c2)C1 (stereo not given)	nt	13.1*	nt	2.4	-0.7	nt
SMILES	Runt-SMMHC FRET	LANA-H2B inh	CaV13 FRET inh	RanGTP-Imp inh	HDAC3 inhib	Runt-CBFb FRET
CCOc1ccc2nc(NCCCNS(=O)(=O)c3ccc(C)cc3)c(C#N)cc2c1	101.6*	4.9	32.5*	129.4*	0.8	5.5
CCSc1nnc([C@H](Cc2ccccc2)NC(=O)OC(C)(C)C)o1	-0.1	2.3	-4.0	5.0	7.3	-1.0
O=C(CC(C(=O)O)c1c[nH]c2ccccc12)c1ccccc1 (stereo not given)	2.6	0.5	-5.3	42.0*	2.5	0.9
Cc1c(O)ccc2c(CC(=O)N[C@@H](Cc3c[nH]c4ccccc34)C(=O)O)cc(=O)oc12	nt	0.9	-2.6	20.7*	-9.7	nt
O=c1nc(SCc2cccc(C(F)(F)F)c2)nc2ccccn12	-1.3	16.9*	-6.1	5.6	2.3	-4.6
O=[N+]([O-])c1ccc(Oc2cccc3cccnc23)c([N+](=O)[O-])c1	-23.5	4.6	-6.5	-12.7	1.0	-1.0
CC(NC(=O)CCC(=O)N1CCCCCC1)c1ccccc1 (stereo not given)	nt	14.1*	-4.3	1.9	-0.6	nt
O=C(CN1CCN(Cc2ccccc2Cl)C1=O)N1CCCCCC1	-0.3	-0.7	-0.5	-1.2	1.0	1.2
Cc1ccc([N+](=O)[O-])cc1S(=O)(=O)Nc1ccc(C(=O)N2CCN(C(=O)c3ccco3)CC2)cc1	nt	16.5*	-2.0	nt	4.3	nt
Cc1cccn2c(=O)c3cc(C(=O)NCc4ccco4)c(=N)n(C4CCCC4)c3nc12	nt	3.3	6.3	130.0*	-59.4	nt
COc1cccc(C(=O)/C=C2\Sc3ccccc3N2C)c1	55.3*	0.9	-5.3	1.6	3.9	44.1
COc1ccc2c(c1O)-c1ccccc1CCN(C)C2	2.3	-2.4	nt	1.8	-9.0	2.5
CC(C)(C=O)C1=CC(=O)c2ccccc2C1=O	-12.0	+	-16.3	nt	3.0	11.7
COCCn1c(SCC(=O)Nc2ccc(NC(C)=O)cc2)nc2c([nH]c3ccccc32)c1=O	nt	-0.5	-6.6	nt	-6.1	nt
CCCc1cc(-n2ccnc2C)n2c(nc3ccccc32)c1C#N	nt	2.0	-13.7	5.6	-29.9	nt
O=C(NCC(=O)N(c1ccccc1F)C(C(=O)NC1CCCC1)c1cccnc1)c1ccco1 (stereo not given)	nt	-6.1	-7.0	-1.7	5.1	nt
CCCCN1C=C(C(=O)OC)C(c2ccccc2C(F)(F)F)C(C(=O)OC)=C1	61.6*	-4.7	-3.3	94.4*	-3.9	67.3*
Nc1c(C(=O)NCc2ccc(F)cc2)c2nc3ccccc3nc2n1CCCN1CCOCC1	80.9*	-0.3	-1.6	87.5*	-2.0	12.5
O=c1oc2ccccc2cc1-c1nc2ccccc2o1	37.2	-0.2	-6.7	nt	-179.4	14.3
Cc1ccc2nc3c(cc(C(=O)NCC4CCCO4)n3C)c(=O)n2c1 (stereo not given)	88.6*	nt	nt	nt	nt	18.7
CN1CCc2c(sc3c2C(=O)NC(c2ccc4c(c2)OCO4)N3)C1 (stereo not given)	151.9*	-1.0	-3.8	41.0*	3.5	125.1*
O=C(CN(c1ccc(Br)cc1)S(=O)(=O)c1ccc(Cl)c([N+](=O)[O-])c1)NCC1CCCO1 (stereo not given)	nt	nt	-8.3	nt	nt	nt
O=S(=O)(Cc1ccccc1)N1CCN(Cc2ccc3c(c2)OCO3)CC1	-1.7	1.0	-5.5	158.5*	-6.7	0.7

Compound activity deposited in PubChem by several laboratories.
